From article PMC10079166 (Journal of medicinal chemistry, 2019)
Entries after “also recorded” stand apart in the source; their conditions may differ. Where two headings read alike, the source gives them in different places. Non-standard residues stand in square brackets, D forms with d. Residues, ends and D or L forms follow the SMILES beside them. dPhe(4-guanidino) = N=C(N)Nc1ccc(C[C@@H](N)C(=O)O)cc1

What was measured:
[1] = test system: HVA Ca2+ currents in human MRGPRX1-expressing DRG neurons; format: cell-based, mouse; conditions: DRG neurons from MrgprX1 mice
human MRGPRX1 [2] = biological target: T1, human MRGPRX1 (Homo sapiens, UniProt Q96LB2); format: cell-based; conditions: for agonist type at human MRGPRX1: HTS hits, FLIPR calcium 4 Assay Kit; for ligand efficiency (LE): human MRGPRX1 agonists; for fold decrease in agonist potency as compared to 5a: relative to 5a; for agonist activity at MRGPRX1: at concentrations up to 100 μM
T1 sequence (Q96LB2 whole entry): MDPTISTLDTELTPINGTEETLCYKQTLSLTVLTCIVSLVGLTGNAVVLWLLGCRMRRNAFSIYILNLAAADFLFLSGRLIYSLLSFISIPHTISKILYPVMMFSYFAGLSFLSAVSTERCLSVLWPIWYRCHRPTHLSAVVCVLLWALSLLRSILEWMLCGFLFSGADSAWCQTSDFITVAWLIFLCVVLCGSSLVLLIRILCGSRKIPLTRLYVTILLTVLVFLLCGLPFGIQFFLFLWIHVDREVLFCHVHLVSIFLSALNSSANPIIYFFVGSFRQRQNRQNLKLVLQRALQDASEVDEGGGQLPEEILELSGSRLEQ
How it was run: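 HEK293 cells stably expressing human MrgprX1 were plated at 25,000 cells/well and grown 2 days. They were loaded with 2 μM Fluo 4AM and 1% Trypan Red in HBSS for 50 min at 37°C, then equilibrated 10 min at room temperature. Serial dilutions in HBSS were added, with BAM 8–22 as positive and HBSS as negative control. FLIPR imaging ran 2 min; read-out was maximum minus minimum fluorescence.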

[3] = test system: δ-, μ- and κ-opioid receptors; test: Selectivity of MRGPRX1 agonists over opioid receptors; format: binding; conditions: MRGPRX1 versus δ-
[4] = Metabolic stability in mouse liver microsomes; format: in vitro ADME
mouse MRGPRC11 [5] = biological target: T2, mouse MRGPRC11 (Mus musculus, UniProt Q8CIP3); test: Agonist activity at mouse MRGPRC11; format: cell-based; conditions: even at concentration of 40 μM
T2 sequence (Q8CIP3 1-322): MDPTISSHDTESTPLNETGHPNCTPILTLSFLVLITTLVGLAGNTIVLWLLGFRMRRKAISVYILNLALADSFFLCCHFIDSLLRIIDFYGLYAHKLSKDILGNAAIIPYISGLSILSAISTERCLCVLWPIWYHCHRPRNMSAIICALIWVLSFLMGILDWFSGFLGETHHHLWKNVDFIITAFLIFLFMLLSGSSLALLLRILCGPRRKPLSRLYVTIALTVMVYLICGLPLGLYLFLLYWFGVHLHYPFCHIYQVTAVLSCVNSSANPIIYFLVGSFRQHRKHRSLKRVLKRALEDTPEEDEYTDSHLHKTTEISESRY

neuropathic pain = conditions: rodent models of neuropathic pain; cited from earlier work
mouse MRGPRC11 [6] = biological target: T2, mouse MRGPRC11; conditions: cited from earlier work
human MRGPRX1 [7] = biological target: T1, human MRGPRX1; conditions: cited from earlier work
rat MRGPRC = conditions: cited from earlier work
[8] = test system: mechanical and thermal hyperalgesia; conditions: intrathecal (spinal cord) injection, mice; cited from earlier work
[9] = test system: mechanical and thermal hyperalgesia; conditions: intrathecal (spinal cord) injection, rats; cited from earlier work

COc1cc(CNc2ccc(C(=N)N)cc2)ccc1OCc1ccccc1 [Compound 5a, 4-(4-(Benzyloxy)-3-methoxybenzylamino)benzimidamide]
inhibitory effect on HVA Ca2+ currents ([1]; bath application of 10 μM): inhibited HVA Ca^2+ currents
agonist type at human MRGPRX1 (human MRGPRX1 [2]): full agonists
ligand efficiency (LE) (human MRGPRX1 [2]): 0.32–0.33

COc1cc(CNc2cccc(C(=N)N)c2)ccc1OCc1ccccc1 [Compound 5b, 3-(4-(Benzyloxy)-3-methoxybenzylamino)benzimidamide]
fold decrease in agonist potency as compared to 5a (human MRGPRX1 [2]): 6 fold

COc1cc(CNc2ccccc2C(=N)N)ccc1OCc1ccccc1 [Compound 5c, 2-(4-(Benzyloxy)-3-methoxybenzylamino)benzimidamide]
inhibitory effect on HVA Ca2+ currents ([1]; bath application of 10 μM): no inhibitory effects
agonist activity at MRGPRX1 (human MRGPRX1 [2]): negligible agonist activity
fold decrease in agonist potency as compared to 5a (human MRGPRX1 [2]): > 100 fold

COc1cc(CNc2ccc(C(=N)N)cc2)ccc1OCc1cccnc1 [Compound 5d, 4-(3-Methoxy-4-(pyridin-3-ylmethoxy)benzylamino)benzimidamide]
fold decrease in agonist potency as compared to 5a (human MRGPRX1 [2]): 10 fold

CCCCS(=O)(=O)Nc1cc(C)ccc1Oc1ccc(C(=N)N)cc1 [Compound 11a, 4-(2-(Butylsulfonamido)-4-methylphenoxy)benzimidamide]
agonist type at human MRGPRX1 (human MRGPRX1 [2]): full agonists
ligand efficiency (LE) (human MRGPRX1 [2]): 0.32–0.33

COc1ccccc1S(=O)(=O)Nc1ccc(C)cc1Oc1ccc2c(N)nccc2c1 [Compound 16, N-(2-(1-Aminoisoquinolin-6-yloxy)-4-methylphenyl)-2-methoxybenzenesulfonamide]
selectivity over all three opioid receptors [3]: ≥ 50 fold
half-life [4]: < 15 min
activity against mouse MRGPRC11 (mouse MRGPRC11 [5]): inactive

COc1ccccc1S(=O)(=O)Nc1ccc(C)cc1Oc1ccc2sc(N)nc2c1 [Compound 19, N-(2-(2-Aminobenzo[d]thiazol-5-yloxy)-4-methylphenyl)-2-methoxybenzenesulfonamide]
agonist activity at MRGPRX1 (human MRGPRX1 [2]): negligible agonist activity; also recorded: no agonist activity

NC(=O)[C@H](Cc1ccccc1)NC(=O)[C@H](N)Cc1ccc(N=C(N)N)cc1 [JHU-58] (H-[dPhe(4-guanidino)]-Phe-NH2)
analgesic effects (neuropathic pain): exhibits analgesic effects
agonist activity at mouse MRGPRC11 (mouse MRGPRC11 [6]): full agonist activity
agonist activity at human MRGPRX1 (human MRGPRX1 [7]; introduction): negligible agonist activity
agonist activity at rat MRGPRC (rat MRGPRC): full agonist activity

BAM8-22
inhibitory effect on HVA Ca2+ currents ([1]; bath application of 5 μM): inhibited HVA Ca^2+ currents
effect on mechanical and thermal hyperalgesia [8]: attenuate both mechanical and thermal hyperalgesia
agonist activity at mouse MRGPRC11 (mouse MRGPRC11 [6]): full agonist activity
effect on mechanical and thermal hyperalgesia [9]: attenuate both mechanical and thermal hyperalgesia
agonist activity at human MRGPRX1 (human MRGPRX1 [7]): full agonist activity
agonist activity at rat MRGPRC (rat MRGPRC): full agonist activity
